ChEMBL document CHEMBL4130342, “New semi-synthetic analogs of oleuropein show improved anticancer activity in vitro and in vivo” (Eur J Med Chem, 2017)

test system: SK-BR-3; experiment: Antiproliferative activity against human SKBR3 cells after 72 hrs by MTT reduction assay; format: functional, cell-based; settings: SK-BR-3, 72 h
How it was run: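 MTT reduction assay; adherent lines left to adhere overnight, suspension lines (HL-60, K562) seeded on the day. […] Incubation was 72 h at 37°C, with MTT added for the last 4 h. OD read at 545 nm (reference 690 nm). IC50 from 100(A0-A)/A0=50; means ± SD of 3 independent experiments.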

SMILES | IC50
C/C=C1/[C@H](O[C@@H]2O[C@H](CO)[C@@H](O)[C@H](O)[C@H]2O)OC=C(C(=O)OC)[C@H]1CC(=O)OCCc1ccc(OC)cc1 (stereo in doubt) | > 20 µM
C/C=C1/[C@H](O[C@@H]2O[C@H](COC(C)=O)[C@@H](OC(C)=O)[C@H](OC(C)=O)[C@H]2OC(C)=O)OC=C(C(=O)O)[C@H]1CC(=O)OC (stereo in doubt) | > 20 µM
C/C=C1/[C@H](O[C@@H]2O[C@H](CO)[C@@H](O)[C@H](O)[C@H]2O)OC=C(C(=O)OC)[C@H]1CC(=O)OCCc1ccc(F)cc1 (stereo in doubt) | > 20 µM
C/C=C1/[C@H](O[C@@H]2O[C@H](CO)[C@@H](O)[C@H](O)[C@H]2O)OC=C(C(=O)OC)[C@H]1CC(=O)OCCc1ccc([N+](=O)[O-])cc1 (stereo in doubt) | > 20 µM
C/C=C1/[C@H](O[C@@H]2O[C@H](COC(C)=O)[C@@H](OC(C)=O)[C@H](OC(C)=O)[C@H]2OC(C)=O)OC=C(C(=O)O)[C@H]1CC(=O)OCCCCCCCCCCCCCCCC | > 20 µM
C/C=C1/[C@H](O[C@@H]2O[C@H](COC(C)=O)[C@@H](OC(C)=O)[C@H](OC(C)=O)[C@H]2OC(C)=O)OC=C(C(=O)OC)[C@H]1CC(=O)OCCCc1ccc(OC)c(OC)c1 (stereo in doubt) | > 20 µM
C/C=C1/[C@H](O[C@@H]2O[C@H](COC(C)=O)[C@@H](OC(C)=O)[C@H](OC(C)=O)[C@H]2OC(C)=O)OC=C(C(=O)OC)[C@H]1CC(=O)OCCc1ccc(OC)cc1 (stereo in doubt) | > 20 µM
C/C=C1/[C@H](O[C@@H]2O[C@H](CO)[C@@H](O)[C@H](O)[C@H]2O)OC=C(C(=O)O)[C@H]1CC(=O)OC (stereo in doubt) | > 20 µM
C/C=C1/[C@H](O[C@@H]2O[C@H](COC(C)=O)[C@@H](OC(C)=O)[C@H](OC(C)=O)[C@H]2OC(C)=O)OC=C(C(=O)OC)[C@H]1CC(=O)OCCc1ccc(F)cc1 (stereo in doubt) | > 20 µM
C/C=C1/[C@H](O[C@@H]2O[C@H](CO)[C@@H](O)[C@H](O)[C@H]2O)OC=C(C(=O)OC)[C@H]1CC(=O)OCCc1ccc2c(c1)OCCO2 (stereo in doubt) | > 20 µM
C/C=C1/[C@H](O[C@@H]2O[C@H](CO)[C@@H](O)[C@H](O)[C@H]2O)OC=C(C(=O)OC)[C@H]1CC(=O)NCCC (stereo in doubt) | > 20 µM
C/C=C1/[C@H](O[C@@H]2O[C@H](COC(C)=O)[C@@H](OC(C)=O)[C@H](OC(C)=O)[C@H]2OC(C)=O)OC=C(C(=O)O)[C@H]1CC(=O)O | > 20 µM
C/C=C1/[C@H](O[C@@H]2O[C@H](CO)[C@@H](O)[C@H](O)[C@H]2O)OC=C(C(=O)OC)[C@H]1CC(=O)OCCCc1ccc(OC)c(OC)c1 (stereo in doubt) | > 20 µM
C/C=C1/[C@H](O[C@@H]2O[C@H](COC(C)=O)[C@@H](OC(C)=O)[C@H](OC(C)=O)[C@H]2OC(C)=O)OC=C(C(=O)OC)[C@H]1CC(=O)OCCc1ccc([N+](=O)[O-])cc1 (stereo in doubt) | > 20 µM
OCCc1ccc(O)c(O)c1 [HYDROXYTYROSOL] | 201 µM
C=CCOC(=O)C[C@@H]1C(C(=O)OC)=CO[C@@H](O[C@@H]2O[C@H](COC(C)=O)[C@@H](OC(C)=O)[C@H](OC(C)=O)[C@H]2OC(C)=O)/C1=C/C (stereo in doubt) | > 20 µM
C#CCOC(=O)C[C@@H]1C(C(=O)OC)=CO[C@@H](O[C@@H]2O[C@H](CO)[C@@H](O)[C@H](O)[C@H]2O)/C1=C/C (stereo in doubt) | > 15 µM
C/C=C1/[C@H](O[C@@H]2O[C@H](CO)[C@@H](O)[C@H](O)[C@H]2O)OC=C(C(=O)OC)[C@H]1CC(=O)OCCc1ccc(O)cc1 [LIGSTROSIDE] | > 20 µM
C/C=C1/[C@H](O[C@@H]2O[C@H](COC(C)=O)[C@@H](OC(C)=O)[C@H](OC(C)=O)[C@H]2OC(C)=O)OC=C(C(=O)OC)[C@H]1CC(=O)OCC (stereo in doubt) | > 15 µM

More lines, now with the values ahead:

IC50 | SMILES
> 15 µM | C/C=C1/[C@H](O[C@@H]2O[C@H](CO)[C@@H](O)[C@H](O)[C@H]2O)OC=C(C(=O)OC)[C@H]1CC(=O)OCc1ccc(OC)c(OC)c1 (stereo in doubt)
> 15 µM | C/C=C1/[C@H](O[C@@H]2O[C@H](COC(C)=O)[C@@H](OC(C)=O)[C@H](OC(C)=O)[C@H]2OC(C)=O)OC=C(C(=O)OC)[C@H]1CC(=O)OCc1ccccc1 (stereo in doubt)
> 15 µM | C=C(C)CCOC(=O)C[C@@H]1C(C(=O)OC)=CO[C@@H](O[C@@H]2O[C@H](COC(C)=O)[C@@H](OC(C)=O)[C@H](OC(C)=O)[C@H]2OC(C)=O)/C1=C/C
> 15 µM | C/C=C1/[C@H](O[C@@H]2O[C@H](CO)[C@@H](O)[C@H](O)[C@H]2O)OC=C(C(=O)OC)[C@H]1CC(=O)O
> 15 µM | C/C=C1/[C@H](O[C@@H]2O[C@H](CO)[C@@H](O)[C@H](O)[C@H]2O)OC=C(C(=O)OC)[C@H]1CC(=O)OCc1ccccc1 (stereo in doubt)
> 15 µM | C=C(C)CCOC(=O)C[C@@H]1C(C(=O)OC)=CO[C@@H](O[C@@H]2O[C@H](CO)[C@@H](O)[C@H](O)[C@H]2O)/C1=C/C (stereo in doubt)
> 15 µM | C/C=C1/[C@H](O[C@@H]2O[C@H](COC(C)=O)[C@@H](OC(C)=O)[C@H](OC(C)=O)[C@H]2OC(C)=O)OC=C(C(=O)OC)[C@H]1CC(=O)OCCC(C)C (stereo in doubt)
> 15 µM | C/C=C1/[C@H](O[C@@H]2O[C@H](COC(C)=O)[C@@H](OC(C)=O)[C@H](OC(C)=O)[C@H]2OC(C)=O)OC=C(C(=O)OC)[C@H]1CC(=O)OCc1ccco1 (stereo in doubt)
> 15 µM | C/C=C1/[C@H](O[C@@H]2O[C@H](CO)[C@@H](O)[C@H](O)[C@H]2O)OC=C(C(=O)OC)[C@H]1CC(=O)OCC (stereo in doubt)
> 15 µM | C/C=C1/[C@H](O[C@@H]2O[C@H](COC(C)=O)[C@@H](OC(C)=O)[C@H](OC(C)=O)[C@H]2OC(C)=O)OC=C(C(=O)OC)[C@H]1CC(=O)OC (stereo in doubt)
> 15 µM | C/C=C1/[C@H](O[C@@H]2O[C@H](CO)[C@@H](O)[C@H](O)[C@H]2O)OC=C(C(=O)OC)[C@H]1CC(=O)OCc1ccc2c(c1)OCCO2 (stereo in doubt)
> 15 µM | C/C=C1/[C@H](O[C@@H]2O[C@H](COC(C)=O)[C@@H](OC(C)=O)[C@H](OC(C)=O)[C@H]2OC(C)=O)OC=C(C(=O)OC)[C@H]1CC(=O)OCCCC (stereo in doubt)
> 15 µM | C/C=C1/[C@H](O[C@@H]2O[C@H](CO)[C@@H](O)[C@H](O)[C@H]2O)OC=C(C(=O)OC)[C@H]1CC(=O)OCCc1ccc(OC)c(OC)c1
> 15 µM | C/C=C1/[C@H](O[C@@H]2O[C@H](COC(C)=O)[C@@H](OC(C)=O)[C@H](OC(C)=O)[C@H]2OC(C)=O)OC=C(C(=O)OC)[C@H]1CC(=O)O
> 15 µM | C/C=C1/[C@H](O[C@@H]2O[C@H](COC(C)=O)[C@@H](OC(C)=O)[C@H](OC(C)=O)[C@H]2OC(C)=O)OC=C(C(=O)OC)[C@H]1CC(=O)OCCC1CCCCC1
> 15 µM | C/C=C1/[C@H](O[C@@H]2O[C@H](CO)[C@@H](O)[C@H](O)[C@H]2O)OC=C(C(=O)OC)[C@H]1CC(=O)OCc1ccco1 (stereo in doubt)
> 15 µM | C#CCOC(=O)C[C@@H]1C(C(=O)OC)=CO[C@@H](O[C@@H]2O[C@H](COC(C)=O)[C@@H](OC(C)=O)[C@H](OC(C)=O)[C@H]2OC(C)=O)/C1=C/C (stereo in doubt)
> 15 µM | C/C=C1/[C@H](O[C@@H]2O[C@H](CO)[C@@H](O)[C@H](O)[C@H]2O)OC=C(C(=O)OC)[C@H]1CC(=O)OCCC (stereo in doubt)
> 15 µM | C/C=C1/[C@H](O[C@@H]2O[C@H](COC(C)=O)[C@@H](OC(C)=O)[C@H](OC(C)=O)[C@H]2OC(C)=O)OC=C(C(=O)OC)[C@H]1CC(=O)OCCc1ccc(OC)c(OC)c1 (stereo in doubt)
> 15 µM | C/C=C1/[C@H](O[C@@H]2O[C@H](CO)[C@@H](O)[C@H](O)[C@H]2O)OC=C(C(=O)OC)[C@H]1CC(=O)OC (stereo in doubt)
> 15 µM | C/C=C1/[C@H](O[C@@H]2O[C@H](COC(C)=O)[C@@H](OC(C)=O)[C@H](OC(C)=O)[C@H]2OC(C)=O)OC=C(C(=O)OC)[C@H]1CC(=O)OCc1ccc2c(c1)OCCO2 (stereo in doubt)
> 15 µM | C/C=C1/[C@H](O[C@@H]2O[C@H](COC(C)=O)[C@@H](OC(C)=O)[C@H](OC(C)=O)[C@H]2OC(C)=O)OC=C(C(=O)OC)[C@H]1CC(=O)OCc1ccc(OC)c(OC)c1 (stereo in doubt)
> 15 µM | C/C=C1/[C@H](O[C@@H]2O[C@H](CO)[C@@H](O)[C@H](O)[C@H]2O)OC=C(C(=O)OC)[C@H]1CC(=O)OCCCC (stereo in doubt)
> 15 µM | C/C=C1/[C@H](O[C@@H]2O[C@H](COC(C)=O)[C@@H](OC(C)=O)[C@H](OC(C)=O)[C@H]2OC(C)=O)OC=C(C(=O)OC)[C@H]1CC(=O)OCCc1ccc2c(c1)OCCO2 (stereo in doubt)
> 15 µM | C/C=C1/[C@H](O[C@@H]2O[C@H](COC(C)=O)[C@@H](OC(C)=O)[C@H](OC(C)=O)[C@H]2OC(C)=O)OC=C(C(=O)OC)[C@H]1CC(=O)SCCc1ccccc1 (stereo in doubt)
> 15 µM | C/C=C1/[C@H](O[C@@H]2O[C@H](COC(C)=O)[C@@H](OC(C)=O)[C@H](OC(C)=O)[C@H]2OC(C)=O)OC=C(C(=O)OC)[C@H]1CC(=O)SCCC (stereo in doubt)
